Measured values as given in ChEMBL document CHEMBL3085707, “Solution-phase microwave assisted parallel synthesis of N,N'-disubstituted thioureas derived from benzoic acid: biological evaluation and molecular docking studies” (Eur J Med Chem, 2013).
Calls of active or inactive are those of the source. The rule behind the calls is not given here.

Key:
[1] = system: Radical scavenging activity; assay: Antioxidant activity assessed as DPPH free radical scavenging activity at 1 mM after 30 mins; format: functional
[2] = system: Aspergillus flavus; assay: Antifungal activity against Aspergillus flavus after 24 to 48 hrs by agar well diffusion method; format: functional
How it was run: (§1)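 Agar well diffusion: 20 mL inoculum added to molten potato dextrose agar and pour-plated, with 6 mm wells cut by cork borer after setting. Inhibition zone measured in mm and scored from + (<1 mm) to ++++ (>6 mm). 2% DMSO in screen medium was the negative control; fluconazole and terbinafine were separate positive controls.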

[3] = system: Candida tropicalis; assay: Antifungal activity against Candida tropicalis after 24 to 48 hrs by agar well diffusion method; format: functional; how it was run: as §1
[4] = target: Urease (Canavalia ensiformis, UniProt P07374); assay: Inhibition of jack bean urease assessed as ammonia production after 30 mins by indophenol method
How it was run: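 Indophenol (Weatherburn) ammonia read-out. Enzyme (5 U/mL) and test compound in buffer of 100 mM urea, 1 mM EDTA, 10 mM K2HPO4 and 10 mM […] at pH 8.2, incubated 30 min at 37 °C. Phenol and alkali reagents (NaOH, 0.1% active chloride NaOCl) then added; absorbance read by microplate reader. Run in triplicate; thiourea and acetohydroxamic acid as reference inhibitors.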

[5] = system: Saccharomyces cerevisiae; assay: Antifungal activity against Saccharomyces cerevisiae after 24 to 48 hrs by agar well diffusion method; format: functional; how it was run: as §1
[6] = system: Aspergillus niger; assay: Antifungal activity against Aspergillus niger after 24 to 48 hrs by agar well diffusion method; format: functional; how it was run: as §1
[7] = system: Radical scavenging activity; assay: Antioxidant activity assessed as DPPH free radical scavenging activity after 30 mins; format: functional
[8] = target: Urease (Canavalia ensiformis) (UniProt P07374); assay: Competitive inhibition of jack bean urease by Lineweaver-Burk plot analysis
How it was run: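 Urease kinetics by the Weatherburn method: buffer of 100 mM urea, 1 mM EDTA, 10 mM K2HPO4 and 10 mM […] at pH 8.2, with enzyme at 5 U/mL and inhibitor, incubated 30 min at 37 °C. Inhibitor was used at 0, 0.05 and 0.5 mM. Vmax and Km were taken from Lineweaver-Burk plots.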

Sequence of Urease (P07374 whole entry): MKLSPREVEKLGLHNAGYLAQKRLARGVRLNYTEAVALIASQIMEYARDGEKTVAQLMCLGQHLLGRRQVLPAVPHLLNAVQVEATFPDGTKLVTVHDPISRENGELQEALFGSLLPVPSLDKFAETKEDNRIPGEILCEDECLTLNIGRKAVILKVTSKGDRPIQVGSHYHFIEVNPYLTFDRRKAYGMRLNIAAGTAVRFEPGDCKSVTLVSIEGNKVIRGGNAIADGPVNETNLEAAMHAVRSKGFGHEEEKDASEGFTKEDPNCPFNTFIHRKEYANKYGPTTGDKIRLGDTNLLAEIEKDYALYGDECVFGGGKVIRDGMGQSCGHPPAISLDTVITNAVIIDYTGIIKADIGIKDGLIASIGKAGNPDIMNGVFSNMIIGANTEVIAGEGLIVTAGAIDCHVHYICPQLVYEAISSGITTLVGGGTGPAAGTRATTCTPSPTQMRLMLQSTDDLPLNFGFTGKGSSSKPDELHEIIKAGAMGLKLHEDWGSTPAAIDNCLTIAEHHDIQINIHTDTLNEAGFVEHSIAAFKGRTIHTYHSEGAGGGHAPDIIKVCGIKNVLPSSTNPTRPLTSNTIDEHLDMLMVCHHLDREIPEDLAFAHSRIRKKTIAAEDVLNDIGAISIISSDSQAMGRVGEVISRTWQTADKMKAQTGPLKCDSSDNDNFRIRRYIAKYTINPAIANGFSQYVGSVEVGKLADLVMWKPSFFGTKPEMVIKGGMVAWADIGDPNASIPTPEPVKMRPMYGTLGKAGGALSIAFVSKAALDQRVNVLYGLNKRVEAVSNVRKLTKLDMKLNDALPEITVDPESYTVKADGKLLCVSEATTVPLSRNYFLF
Sequence of Urease (Canavalia ensiformis) (P07374 whole entry, looked up): as the sequence (P07374 whole entry) above

Row | SMILES | inhibition [1] | inhibition zone (IZ) [2] | inhibition zone (IZ) [3] | IC50 [4] | inhibition zone (IZ) [5] | inhibition zone (IZ) [6] | IC50 [7] | inhibition [8]
1 | O=C(NC(=S)Nc1ccccc1Cl)c1ccccc1 | 26% | <1 mm | <1 mm | 41.2 µM | <1 mm | <1 mm |  | 
2 | CCCOC(=O)c1cc(O)c(O)c(O)c1 [PROPYL GALLATE] |  |  |  |  |  |  | 40.8 µM | 
3 | OC(Cn1cncn1)(Cn1cncn1)c1ccc(F)cc1F [FLUCONAZOLE] |  | 3 mm | 3 mm |  | 3 mm | 3 mm |  | 
4 | O=C(NC(=S)Nc1c(Cl)cc(Cl)cc1Cl)c1ccccc1 | 19% | 3 mm | 3 mm | 1.67 µM | 3 mm | 3 mm |  | Active
5 | O=C(NC(=S)NCc1ccccc1)c1ccccc1 | 22% | inactive | inactive | 27.4 µM | inactive | inactive |  | 
6 | Cc1cccc(NC(=S)NC(=O)c2ccccc2)c1C | 27% | <1 mm | <1 mm | 3.17 µM | <1 mm | <1 mm |  | 
7 | CCCCc1ccc(NC(=S)NC(=O)c2ccccc2)cc1 |  | <1 mm | <1 mm | 47.2 µM | <1 mm | <1 mm | 676 µM | 
8 | O=C(NC(=S)Nc1ccc(F)cc1)c1ccccc1 | 31% | 3 mm | 3 mm | 41.2 µM | 3 mm | 3 mm |  | 
9 | NC(N)=S [THIOUREA] |  |  |  | 22.3 µM |  |  |  | 
10 | O=C(NC(=S)NC1CCCCC1)c1ccccc1 | 28% | <1 mm | <1 mm | 53.2 µM | <1 mm | <1 mm |  | 
11 | COc1ccc(O)c(C(C)(C)C)c1.COc1ccc(O)cc1C(C)(C)C [BUTYLATED HYDROXYANISOLE] |  |  |  |  |  |  | 28.2 µM | 
12 | O=C(NC(=S)NCc1ccccc1Cl)c1ccccc1 | 36% | <1 mm | <1 mm | 35.3 µM | <1 mm | <1 mm |  | 
13 | O=C(NC(=S)Nc1ccc(Cl)cc1)c1ccccc1 |  | 1 mm | 1 mm | 35.3 µM | 1 mm | 1 mm | 265 µM | 
14 | O=C(NC(=S)Nc1cc(Cl)cc(Cl)c1)c1ccccc1 |  | <1 mm | <1 mm | 18.4 µM | <1 mm | <1 mm | 27 µM | 
15 | COc1cccc(NC(=S)NC(=O)c2ccccc2)c1 |  | 3 mm | 3 mm | 12.8 µM | 3 mm | 3 mm | 805 µM | 
16 | Cc1cc(C)c(NC(=S)NC(=O)c2ccccc2)c(C)c1 | 24% | 1 mm | 1 mm | 8.11 µM | <1 mm | <1 mm |  | 

Row | SMILES | inhibition [1] | inhibition zone (IZ) [2] | inhibition zone (IZ) [3] | IC50 [4] | inhibition zone (IZ) [5] | inhibition zone (IZ) [6] | IC50 [7] | inhibition [8]
17 | O=C(NC(=S)Nc1ccccc1C(F)(F)F)c1ccccc1 | 38% | 3 mm | 3 mm | 38.2 µM | 1 mm | 1 mm |  | 
18 | O=C(NC(=S)Nc1ncccn1)c1ccccc1 |  | inactive | inactive | 8.21 µM | <1 mm | <1 mm | 276 µM | 
19 | Cc1ccc(NC(=S)NC(=O)c2ccccc2)cc1 |  | 1 mm | 1 mm | 6.23 µM | 1 mm | 1 mm | 23.3 µM | 
20 | O=C(NC(=S)Nc1ccc(C(F)(F)F)cc1)c1ccccc1 |  | 3 mm | 3 mm | 12.2 µM | 3 mm | 3 mm | 114 µM | 
21 | O=C(NC(=S)Nc1c(Cl)c(Cl)cc(Cl)c1Cl)c1ccccc1 | 31% | 3 mm | 3 mm | 74.9 µM | 3 mm | 3 mm |  | 
22 | O=C(NC(=S)Nc1cccc(C(F)(F)F)c1)c1ccccc1 | 34% | 1 mm | 1 mm | 39.6 µM | 3 mm | 3 mm |  | 
23 | O=C(NC(=S)Nc1ccc(Cl)c(Cl)c1)c1ccccc1 |  | <1 mm | <1 mm | 5.51 µM | <1 mm | <1 mm | 70 µM | 
24 | O=C(NC(=S)Nc1ccccc1)c1ccccc1 [N-(PHENYLCARBAMOTHIOYL)BENZAMIDE] |  | inactive | inactive | 14.1 µM | inactive | inactive | 769 µM | 
25 | O=C(NC(=S)Nc1cccc(F)c1)c1ccccc1 | 38% | <1 mm | <1 mm | 3.52 µM | 1 mm | 1 mm |  | 
26 | O=C(NC(=S)Nc1cccc(Cl)c1)c1ccccc1 | 21% | <1 mm | <1 mm | 27.3 µM | <1 mm | <1 mm |  | 
27 | O=C(NC(=S)Nc1cccc(Cl)c1Cl)c1ccccc1 |  | <1 mm | <1 mm | 32.2 µM | <1 mm | <1 mm | 29.5 µM | 
28 | O=C(NC(=S)Nc1cc(Cl)ccc1Cl)c1ccccc1 |  | <1 mm | <1 mm | 4.54 µM | <1 mm | <1 mm | 30.7 µM | 
29 | O=C(NC(=S)Nc1ccc(Cl)cc1Cl)c1ccccc1 |  | 1 mm | 1 mm | 13.2 µM | 3 mm | 3 mm | 240 µM | 
30 | CN(C/C=C/C#CC(C)(C)C)Cc1cccc2ccccc12 [TERBINAFINE] |  | 3 mm | 3 mm |  | 3 mm | 3 mm |  | 
31 | O=C(NC(=S)Nc1c(Cl)cccc1Cl)c1ccccc1 | 29% | 1 mm | 1 mm | 4.27 µM | 1 mm | 1 mm |  | 
